Assay results from different studies.
Protocols differ between the studies behind these lines.
Target: Death-associated protein kinase 2 (DAPK2, Homo sapiens, UniProt Q9UIK4)

| Compound | effect on | action | method | tested at | measurement | result |
| --- | --- | --- | --- | --- | --- | --- |
| Cc1cnc(NC2CCOCC2)nc1-n1cnc(C(=O)NC(CN)c2cc(F)cc(Cl)c2)c1 (stereo not shown) | enzyme activity | inhibitor | radiometric | 1 µM | remaining activity | 108% |
| N#CCCc1ccc2c(c1)-c1[nH]c3ccc([N+](=O)[O-])cc3c1CC(=O)N2 | cell-free assay |  |  | 0.5 µM | remaining signal | 96.5% |
| COc1cc(Cl)c(C(=O)N[C@@H](CN[C@H]2CC[C@@H](N)CC2)Cc2ccc(C#N)cc2)cc1-c1ccc(CN[C@H](C)c2ccc(C)cc2)o1 | enzyme activity | inhibitor |  | 1 µM | remaining activity | 123% |
| CS(=O)(=O)NCC[C@H](NC(=O)c1cncc2c1cnn2-c1ccc(F)cc1)c1ccnc(S(C)(=O)=O)c1 | cell-free assay |  | competition with immobilised ligand | 1 µM | remaining binding | 100% |
| Cc1cc(NC(=O)c2cccc3cc(-c4cccc5[nH]nc(N)c45)ccc23)ccc1F | enzyme activity | inhibitor |  | 0.1 µM | activity vs control | 96% |
| CC(C)(C)c1nc2c(s1)c1nc(N)ncc1c1ccc(NS(=O)(=O)c3c(F)cccc3F)c(F)c12 | enzyme activity | inhibitor | radiometric | 1 µM | remaining activity | 81% |
| Cc1sc(C(=O)NC2COC2)cc1-n1cc(NC(=O)Nc2c(F)cccc2Cl)cn1 | enzyme activity | inhibitor |  | 10 µM | remaining activity | 99.5% |
| CN(C)C(=O)Cn1cc(-c2nc([C@@](C)(c3ccc(-c4cnc(N)nc4)cc3)C3CC3)no2)cn1 | cell-free assay |  | competition with immobilised ligand | 1 µM | remaining binding | 100% |
| CCN(CC)CCNC(=O)c1c(C)[nH]c(/C=C2\C(=O)Nc3ccc(F)cc32)c1C | enzyme activity | inhibitor |  | 0.3 µM | inhibition | 30% |
| Cc1nc(C2CCN(C(=O)c3ccc(OC(F)(F)F)cc3N)CC2)c2ncc(N3CCN(C)CC3)cc2n1 | cell-free assay |  | competition with immobilised ligand | 1 µM | remaining binding | 100% |
| CNC(=O)c1cc(Oc2ccc(NC(=O)Nc3ccc(Cl)c(C(F)(F)F)c3)cc2)ccn1 | enzyme activity | inhibitor |  | 10 µM | inhibition | 6% |
| CCN(CC)c1ccc(C2=NNC(=O)CC2C)cc1[N+](=O)[O-] (stereo not shown) | enzyme activity | inhibitor |  | 10 µM | remaining activity | 99% |
| CCCS(=O)(=O)Nc1ccc(F)c(C(=O)c2c[nH]c3ncc(-c4ccc(Cl)cc4)cc23)c1F | enzyme activity | inhibitor |  | 1 µM | inhibition | < 10% |
| O=C1Nc2ccc(Cl)cc2C1=Cc1cc(Cl)c(O)c(Cl)c1 | cell-free assay |  |  | 0.5 µM | remaining signal | 135% |
| O=C(Nc1ccc(Oc2ccc(F)cc2)cc1)N1CCc2ncccc2[C@H]1c1ccc(F)cc1 | cell-free assay |  | competition with immobilised ligand | 1 µM | remaining binding | 100% |
| Cc1ccc(Nc2nccc(N(C)c3ccc4c(C)n(C)nc4c3)n2)cc1S(N)(=O)=O | enzyme activity | inhibitor |  | 0.3 µM | inhibition | 1% |
